Source: the RNAGym collection of RNA variant scans (doi:10.1038/nmeth.2970)

B1: NELF-E aptamer (parent)
chain: CCCAACGACUGCCGAGCGAGAUUACGCUUGAGCGCCCCACUGAGGAUGCCCACGGGCGAUUGGGGCACGG

Variants of: B1
Experiment: HiTS-RAP
Settings: with NELF-E (Drosophila)
Method in brief: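 Kd came from weighted Hill fits to the first binding curve, with intensities normalised to sequencing intensity and averaged per sequence, keeping only fits whose variance was below 1,000,000. That curve was imaged on an Illumina GAIIx flowcell, where sequenced aptamer DNA templates with a T7 promoter and ter site had been transcribed in situ by T7 RNA polymerase and halted by GST-Tus (30 minutes, 37°C). Before each image, clusters equilibrated for 30 minutes at room temperature with NELF-E-mOrange at 0.064 to 1000 nM in HEPES binding buffer.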

CCCGACGACUGCCGAGCGAGAUUACGCUUGAGCGCCCCACUGAGGAUGCCCACGGGCGAUUGGCGCACGG [A4G G64C] was tested. Which Kd did it give?
The Kd was 7.19 nM.

For CCCGACGACUGCCGAGCGAGAUUACGCUUGAGCGCCCCACUGAGGAUGCCCACGGGCGAUUGGUGCACGG [A4G G64U], which Kd is on record?
Its Kd is 7.6 nM.

CCCGACGACUGCCGAGCGAGAUUACGCUUGAGCGCCCCACUGAGGAUGCCCACGGGCGAUUGGAGCACGG [A4G G64A] was tested. Which Kd did it give?
Its Kd is 8.61 nM.

How did the Kd turn out when CCCGACGACUGCCGAGCGAGAUUACGCUUGAGCGCCCCACUGAGGAUGCCCACGGGCGAUUGGGCCACGG [A4G G65C] was run?
The Kd was 16.2 nM.

CCCGACGACUGCCGAGCGAGAUUACGCUUGAGCGCCCCACUGAGGAUGCCCACGGGCGAUUGGGUCACGG [A4G G65U] was tested. Which Kd did it give?
The Kd was 6.71 nM.

CCCGACGACUGCCGAGCGAGAUUACGCUUGAGCGCCCCACUGAGGAUGCCCACGGGCGAUUGGGACACGG [A4G G65A] was tested. Which Kd did it give?
The Kd was 5.5 nM.

For CCCUACGACUGCCGAGCGAGAUUACGCUUGAGCGCCCCACUGAGGAUGCCCACGGGCGAUUGGGGCACGG [A4U], which Kd is on record?
The Kd was 5.39 nM.

How did the Kd turn out when CCCGACGACUGCCGAGCGAGAUUACGCUUGAGCGCCCCACUGAGGAUACCCACGGGCGAUUGGGGCACGG [A4G G48A] was run?
The Kd was 11 nM.

How did the Kd turn out when CCCGACGACUGCCGAGCGAGAUUACGCUUGAGCGCCCCACUGAGGAUUCCCACGGGCGAUUGGGGCACGG [A4G G48U] was run?
The Kd was 8.36 nM.

How did the Kd turn out when CCCGACGACUGCCGAGCGAGAUUACGCUUGAGCACCCCACUGAGGAUGCCCACGGGCGAUUGGGGCACGG [A4G G34A] was run?
Its Kd is 7.45 nM.

Which Kd does the source give for CCCGACGACUGCCGAGCGAGAUUACGCUUGAGCUCCCCACUGAGGAUGCCCACGGGCGAUUGGGGCACGG [A4G G34U] here?
Its Kd is 6.59 nM.

For CCCGACGACUGCCGAGCGAGAUUACGCUUGAGCCCCCCACUGAGGAUGCCCACGGGCGAUUGGGGCACGG [A4G G34C], which Kd is on record?
Its Kd is 10.8 nM.

How did the Kd turn out when CCCGACGACUGCCGAGCGAGAUUACGCUUGAGCGCCCCACUUAGGAUGCCCACGGGCGAUUGGGGCACGG [A4G G42U] was run?
The Kd was 9.27 nM.

CCCGACGACUGCCGAGCGAGAUUACGCUUGAGCGCCCCACUAAGGAUGCCCACGGGCGAUUGGGGCACGG [A4G G42A] was tested. Which Kd did it give?
The Kd was 45.2 nM.

For CCCGACGACUGCCGAGCGAGAUUACGCUUGAGCGCCCCACGGAGGAUGCCCACGGGCGAUUGGGGCACGG [A4G U41G], which Kd is on record?
Its Kd is 5.56 nM.

How did the Kd turn out when CCCGACGACUGCCGAGCGAGAUUACGCUUGAGCGCCCCACAGAGGAUGCCCACGGGCGAUUGGGGCACGG [A4G U41A] was run?
The Kd was 73.6 nM.

CCCGACGACUGCCGAGCGAGAUUACGCUUGAGCGCCCCACCGAGGAUGCCCACGGGCGAUUGGGGCACGG [A4G U41C] was tested. Which Kd did it give?
Its Kd is 73 nM.

Which Kd does the source give for CCCGACGACUGCCGAGCGAGAGUACGCUUGAGCGCCCCACUGAGGAUGCCCACGGGCGAUUGGGGCACGG [A4G U22G] here?
The Kd was 5.51 nM.

CCCGACGACUGCCGAGCGAGAAUACGCUUGAGCGCCCCACUGAGGAUGCCCACGGGCGAUUGGGGCACGG [A4G U22A] was tested. Which Kd did it give?
The Kd was 6.17 nM.

CCCGACGACUGCCGAGCGAGACUACGCUUGAGCGCCCCACUGAGGAUGCCCACGGGCGAUUGGGGCACGG [A4G U22C] was tested. Which Kd did it give?
The Kd was 4.86 nM.

CCCGACGACUGCCGAGCGAGAUUACGCUUGAGCGCCCCACUGAGGAUGCCCACAGGCGAUUGGGGCACGG [A4G G54A] was tested. Which Kd did it give?
Its Kd is 14.1 nM.

For CCCGACGACUGCCGAGCGAGAUUACGCUUGAGCGCCCCACUGAGGAUGCCCACUGGCGAUUGGGGCACGG [A4G G54U], which Kd is on record?
The Kd was 6.61 nM.

With CCCGACGACUGCCGAGCGAGAUUACGCUUGAGCGCCCCACUGAGGAGGCCCACGGGCGAUUGGGGCACGG [A4G U47G] as the variant, how does the Kd read?
The Kd was 7.07 nM.

How did the Kd turn out when CCCGACGACUGCCGAGCGAGAUUACGCUUGAGCGCCCCACUGAGGAAGCCCACGGGCGAUUGGGGCACGG [A4G U47A] was run?
The Kd was 12.3 nM.

Which Kd does the source give for CCCGACGACUGCCGAGCGAGAUUACGCCUGAGCGCCCCACUGAGGAUGCCCACGGGCGAUUGGGGCACGG [A4G U28C] here?
Its Kd is 9.05 nM.

How did the Kd turn out when CCCGACGACUGCCGAGCGAGAUUACGCAUGAGCGCCCCACUGAGGAUGCCCACGGGCGAUUGGGGCACGG [A4G U28A] was run?
The Kd was 4.59 nM.

CCCGACGACUGCCGAGCGAGAUUACGCGUGAGCGCCCCACUGAGGAUGCCCACGGGCGAUUGGGGCACGG [A4G U28G] was tested. Which Kd did it give?
Its Kd is 6.58 nM.

How did the Kd turn out when CCCUUCGACUGCCGAGCGAGAUUACGCUUGAGCGCCCCACUGAGGAUGCCCACGGGCGAUUGGGGCACGG [A4U A5U] was run?
Its Kd is 4.82 nM.

Which Kd does the source give for CCCUGCGACUGCCGAGCGAGAUUACGCUUGAGCGCCCCACUGAGGAUGCCCACGGGCGAUUGGGGCACGG [A4U A5G] here?
Its Kd is 5.88 nM.

With CCCGACGACUGCCGAGCGAUAUUACGCUUGAGCGCCCCACUGAGGAUGCCCACGGGCGAUUGGGGCACGG [A4G G20U] as the variant, how does the Kd read?
The Kd was 7.1 nM.

For CCCGACGACUGCCGAGCGAAAUUACGCUUGAGCGCCCCACUGAGGAUGCCCACGGGCGAUUGGGGCACGG [A4G G20A], which Kd is on record?
The Kd was 5.15 nM.

With CCCGACGACUGCCGAGCGAGAUUACGCUUGAGCGCCCCACUGAGGAUGCCCACGGGCGAUUUGGGCACGG [A4G G62U] as the variant, how does the Kd read?
The Kd was 8.86 nM.

How did the Kd turn out when CCCGACGACUGCCGAGCGAGAUUACGCUUGAGCGCCCCACUGAGGAUGCCCACGGGCGAUUAGGGCACGG [A4G G62A] was run?
The Kd was 20.8 nM.

Which Kd does the source give for CCCGACGACUGCCGAGCGAGAUUACGCUUGAGCGCCCCACUGAGGAUGCCCACGGGCGACUGGGGCACGG [A4G U60C] here?
Its Kd is 9.89 nM.

How did the Kd turn out when CCCGACGACUGCCGAGCGAGAUUACGCUUGAGCGCCCCACUGAGGAUGCCCACGGGCGAGUGGGGCACGG [A4G U60G] was run?
Its Kd is 6.94 nM.

CCCGACGACUGCCGAGCGAGAUUACGCUUGAGCGCCCCACUGAGGAUGCCCACGGGCGAAUGGGGCACGG [A4G U60A] was tested. Which Kd did it give?
Its Kd is 10.6 nM.

For CCCGACGACUGCCGAGCGAGAUUACGCUUGAGCGCCCCACUGAGGAUGCCCACGGACGAUUGGGGCACGG [A4G G56A], which Kd is on record?
Its Kd is 9.42 nM.

How did the Kd turn out when CCCGACGACUGCCGAGCGAGAUUACGCUUGAGCGCCCCACUGAGGAUGCCCACGGUCGAUUGGGGCACGG [A4G G56U] was run?
The Kd was 6.06 nM.
